Experimental data from ChEMBL document CHEMBL1144209, “CYP19 (aromatase): exploring the scaffold flexibility for novel selective inhibitors” (Bioorg Med Chem, 2008).

What was measured:
Aromatase [1] = target: T1, Aromatase (Homo sapiens, UniProt P11511); test: Inhibition of human aromatase
T1 sequence (P11511 whole entry): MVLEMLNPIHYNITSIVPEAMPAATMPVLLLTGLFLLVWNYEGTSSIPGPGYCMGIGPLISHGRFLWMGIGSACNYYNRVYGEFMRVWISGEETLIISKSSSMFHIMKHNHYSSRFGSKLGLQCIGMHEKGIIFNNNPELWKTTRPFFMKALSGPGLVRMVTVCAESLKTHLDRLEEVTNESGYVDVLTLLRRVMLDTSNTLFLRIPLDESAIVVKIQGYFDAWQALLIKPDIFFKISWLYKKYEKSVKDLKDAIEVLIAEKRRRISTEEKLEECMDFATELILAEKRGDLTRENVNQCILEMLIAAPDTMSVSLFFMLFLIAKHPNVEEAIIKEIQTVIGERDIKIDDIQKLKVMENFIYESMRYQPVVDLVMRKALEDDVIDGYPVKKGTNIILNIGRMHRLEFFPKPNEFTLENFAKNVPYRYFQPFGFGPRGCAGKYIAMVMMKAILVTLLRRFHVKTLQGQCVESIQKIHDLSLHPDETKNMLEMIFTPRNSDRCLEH

[2] = target: T2, Steroid 17-alpha-hydroxylase/17,20 lyase (Homo sapiens, UniProt P05093); test: (§1) Inhibition of human CYP17 expressed in Escherichia coli coexpressing NADPH reductase at 2 uM; conditions: 2 µM
T2 sequence (P05093 whole entry): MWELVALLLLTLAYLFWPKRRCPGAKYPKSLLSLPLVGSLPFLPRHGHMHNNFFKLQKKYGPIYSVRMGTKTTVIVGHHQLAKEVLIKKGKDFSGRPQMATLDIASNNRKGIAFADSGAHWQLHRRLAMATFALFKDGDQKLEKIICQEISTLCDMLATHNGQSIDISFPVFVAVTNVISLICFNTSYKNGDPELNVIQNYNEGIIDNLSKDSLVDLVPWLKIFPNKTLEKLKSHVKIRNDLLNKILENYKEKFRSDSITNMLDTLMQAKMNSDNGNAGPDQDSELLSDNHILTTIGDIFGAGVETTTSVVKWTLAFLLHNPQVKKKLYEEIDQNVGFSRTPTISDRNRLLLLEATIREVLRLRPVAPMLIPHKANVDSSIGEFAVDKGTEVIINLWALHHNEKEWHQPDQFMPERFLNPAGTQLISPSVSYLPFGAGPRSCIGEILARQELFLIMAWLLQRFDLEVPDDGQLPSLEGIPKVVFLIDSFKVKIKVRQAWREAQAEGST
In short: (§2)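 Enzyme: 50,000g sediment from homogenized, fractionally centrifuged E. coli coexpressing human CYP17 and NADPH-P450 reductase. Substrate: progesterone, 25 µM. Values are means of at least three experiments, with deviations within 5%.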

[3] = target: T3, CYP17 (steroid 17-alpha-hydroxylase/17,20 lyase) (Homo sapiens, UniProt P05093); test: as §1; in short: as §2
T3 sequence (P05093 whole entry): T2 sequence (P05093 whole entry)

Aromatase [4] = target: T1, Aromatase; test: Inhibition of human aromatase at 36 uM
In short: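 Aromatase source: microsomal fraction of fresh human term placenta. Substrate: [1β,2β-³H]testosterone, 500 nM. Read-out: tritiated water released on aromatization (³H₂O method). Values are means of at least three experiments, with deviations within 5%.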

| IC50 (Aromatase [1]) [µM] | Activity [2] | inhibition at 2 µM [3] [%] | inhibition at 36 µM (Aromatase [4]) [%] | SMILES |
| --- | --- | --- | --- | --- |
| 0.35 | Not Active | – | – | Fc1ccc(CN(Cc2ccc(-c3ccccc3)cc2)n2ccnc2)c(F)c1 |
| 1.06 | – | 7.3 | – | Clc1ccc(CN(Cc2ccccc2)n2ccnc2)s1 |
| 1.04 | – | 25 | – | Cc1ccccc1CC(Cc1ccc(-c2ccccc2)cc1)n1ccnc1 (stereo unspecified) |
| – | – | 16.1 | 5.9 | C(=C\c1ccccc1)/CCN(Cc1ccc(-c2ccccc2)cc1)n1cnnc1 |
| 0.46 | Not Active | – | – | Fc1ccccc1CN(Cc1ccc(-c2ccccc2)cc1)n1ccnc1 |
| 1 | Not Active | – | – | CC(C)(C)c1ccc(CC(Cc2ccc(-c3ccccc3)cc2)n2ccnc2)cc1 (stereo unspecified) |
| – | – | 4 | 3.3 | CC(C)(C)c1ccc(CN(Cc2ccc(Cl)cc2Cl)n2cnnc2)cc1 |
| – | – | 9.2 | 27.6 | Clc1ccc(CN(Cc2ccc(-c3ccccc3)cc2)n2cncn2)c(Cl)c1 |
| 0.19 | – | 13.9 | – | Fc1ccc(CN(Cc2ccc(-c3ccccc3)cc2)n2ccnc2)cc1 |
| 0.58 | – | 10.7 | – | CC(C)(C)c1ccc(CN(Cc2cccs2)n2ccnc2)cc1 |
| 17.1 | – | 21.1 | – | Clc1ccc(CN(CC/C=C/c2ccccc2)n2cncn2)c(Cl)c1 |
| – | – | 12.4 | 31.4 | C(=C\c1ccccc1)/CCN(Cc1ccc(-c2ccccc2)cc1)n1cncn1 |
| – | Not Active | – | 30.7 | CC(C)(C)c1ccc(CN(Cc2cccs2)n2cnnc2)cc1 |
| – | – | 4.43 | 8.8 | Clc1ccc(CN(Cc2cccc3ccccc23)n2cnnc2)c(Cl)c1 |
| 0.3 | – | 29.4 | – | Clc1ccccc1CN(Cc1ccc(-c2ccccc2)cc1)n1ccnc1 |
| 4.59 | – | 13 | – | CC(C)(C)c1ccc(CN(Cc2cccc3ccccc23)n2ccnc2)cc1 |
| 2.96 | – | 20.6 | – | Cc1ccccc1CN(Cc1ccc(-c2ccccc2)cc1)n1ccnc1 |
| 1.52 | – | 43.3 | – | CC(C)(C)c1ccc(CN(Cc2ccc(Cl)cc2Cl)n2ccnc2)cc1 |
| – | – | 6.1 | 14.8 | C(=C\c1ccccc1)/CCN(Cc1cccc2ccccc12)n1cnnc1 |
| 1.51 | – | 42.9 | – | COc1ccccc1CN(Cc1ccc(-c2ccccc2)cc1)n1ccnc1 |
| – | – | 22.4 | – | CC(C)(C)c1ccc(CN(Cc2cccc3ccccc23)n2cnnc2)cc1 |
| 1.68 | – | 38.8 | – | COc1ccc(CC(Cc2ccc(-c3ccccc3)cc2)n2ccnc2)cc1 (stereo unspecified) |
| – | – | 19.9 | 38.3 | CC(C)(C)c1ccc(CN(CC/C=C/c2ccccc2)n2cnnc2)cc1 |
| 2.2 | – | 29.1 | – | Cc1ccc(CN(Cc2ccc(-c3ccccc3)cc2)n2ccnc2)cc1 |
| – | Not Active | – | 24.9 | Clc1ccc(CN(Cc2cccc3ccccc23)n2cncn2)c(Cl)c1 |
| 9.23 | Not Active | – | – | CC(C)(C)c1ccc(CN(Cc2cccs2)n2cncn2)cc1 |
| 1.18 | – | 13.6 | – | Clc1ccc(CN(Cc2ccc(-c3ccccc3)cc2)n2ccnc2)cc1 |
| 0.32 | – | 56.2 | – | Clc1ccc(CN(Cc2ccc(Cl)s2)n2ccnc2)c(Cl)c1 |
| 0.26 | – | 17.7 | – | Fc1ccc(CC(Cc2ccc(-c3ccccc3)cc2)n2ccnc2)c(F)c1 (stereo unspecified) |
| – | – | 3.13 | 14.6 | CC(C)(C)c1ccc(CN(Cc2cccc3ccccc23)n2cncn2)cc1 |

The next lines start with the compound.

| SMILES | IC50 (Aromatase [1]) [µM] | Activity [2] | inhibition at 2 µM [3] [%] | inhibition at 36 µM (Aromatase [4]) [%] |
| --- | --- | --- | --- | --- |
| Clc1ccc(CN(CC/C=C/c2ccccc2)n2cnnc2)c(Cl)c1 | – | Not Active | – | 10.6 |
| Clc1ccc(CC(Cc2ccc(-c3ccccc3)cc2)n2ccnc2)c(Cl)c1 (stereo unspecified) | 1.24 | – | 18.2 | – |
| c1ccc(CN(Cc2cccc3ccsc23)n2ccnc2)cc1 | 9.96 | – | 5.25 | – |
| Clc1ccc(CC(Cc2ccccc2)n2ccnc2)s1 (stereo unspecified) | 0.87 | – | 7.97 | – |
| CC(C)(C)c1ccc(CN(Cc2ccc(-c3ccccc3)cc2)n2cnnc2)cc1 | – | – | 15.9 | 8.8 |
| Cc1ccc(CC(Cc2ccc(-c3ccccc3)cc2)n2ccnc2)cc1 (stereo unspecified) | 1.32 | – | 32.8 | – |
| Clc1ccc(CN(Cc2cccc3ccccc23)n2ccnc2)c(Cl)c1 | 4 | – | 11.3 | – |
| Fc1ccccc1CC(Cc1ccc(-c2ccccc2)cc1)n1ccnc1 (stereo unspecified) | 1.37 | Not Active | – | – |
| Clc1ccc(CN(Cc2ccc(-c3ccccc3)cc2)n2ccnc2)s1 | 1.04 | – | 23.6 | – |
| CC(C)(C)c1ccc(CN(Cc2ccc(-c3ccccc3)cc2)n2cncn2)cc1 | – | – | 6.03 | 19.8 |
| COc1ccc(CN(Cc2ccc(-c3ccccc3)cc2)n2ccnc2)cc1 | 1.53 | – | 21.7 | – |
| CC(C)(C)c1ccc(CN(CC/C=C/c2ccccc2)n2cncn2)cc1 | 5.06 | – | 12.4 | – |
| COc1ccccc1CC(Cc1ccc(-c2ccccc2)cc1)n1ccnc1 (stereo unspecified) | 0.51 | – | 30.2 | – |
| CC(C)(C)c1ccc(CN(Cc2ccc(Cl)cc2Cl)n2cncn2)cc1 | – | – | 3.33 | 36 |
| Clc1ccc(CN(Cc2ccc(-c3ccccc3)cc2)n2ccnc2)c(Cl)c1 | 3.65 | – | 25.8 | – |
| Fc1ccc(CC(Cc2ccc(-c3ccccc3)cc2)n2ccnc2)cc1 (stereo unspecified) | 0.11 | – | 15.8 | – |
| Clc1ccccc1CC(Cc1ccc(-c2ccccc2)cc1)n1ccnc1 (stereo unspecified) | 1.09 | – | 22.6 | – |
| c1ccc(CC(Cc2ccc(-c3ccccc3)cc2)n2ccnc2)cc1 (stereo unspecified) | 0.95 | – | 17.1 | – |
| CC(C)(C)c1ccc(CN(Cc2ccc(-c3ccccc3)cc2)n2ccnc2)cc1 | 2.16 | Not Active | – | – |
| c1ccc(CN(Cc2ccc(-c3ccccc3)cc2)n2ccnc2)cc1 | 1.2 | Not Active | – | – |
| Clc1ccc(CN(Cc2ccc(-c3ccccc3)cc2)n2cnnc2)c(Cl)c1 | – | – | 13.1 | – |
| Clc1ccc(CC(Cc2ccc(-c3ccccc3)cc2)n2ccnc2)s1 (stereo unspecified) | 1.07 | – | 25.7 | – |
| C(=C\c1ccccc1)/CCN(Cc1cccc2ccccc12)n1cncn1 | 13 | – | 15.5 | – |
| Clc1ccc(CN(Cc2cccc3ccsc23)n2ccnc2)c(Cl)c1 | 2.49 | – | 4.07 | – |
